This is a sample that favours compounds with a hit; in the whole collection about 11% have one here.
M1 antagonist = antagonists of rat M1 muscarinic receptor; B-score at 10 µM; CHO-M1 cells, Fluo-4 calcium, ACh EC80 antagonist mode; hits give low values; actives 3.4% (n = 64,000); P08482;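 active means calcium fluorescence response, raw or row-and-column corrected B-score, differing from the plate sample mean either way at a set confidence level, mostly lower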
S1P1 ag pot = agonists and agonism potentiators of human S1P1 receptor. P21453. S1P1 CRE-bla cells, forskolin, beta-lactamase FRET, potentiator mode; S1P1 agonist co-added at EC20, 2 nM; 100% = saturating reference agonist, 0% = basal. activation, % at 9.5 µM. actives 0.57% (n = 56,000). AID 449;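 active means activation above a cutoff set at the mean activation of all tested compounds plus 3 SD, cut at about 54% in these data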;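 further: forskolin at 4 µM as EC80 and the EC20 agonist is SEW2871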
S1P3 agonist = S1P3 (human) receptor agonism | Q99500 | activation, % at 4.5 µM | actives 0.1% (n = 60,000) | S1P3 NFAT-BLA reporter cells, FRET ratio; relative to 1 µM S1P, basal subtracted | AID 373;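 active means activation above the screen-wide mean plus 3 SD, cut at about 4.5% in these data, passing the limit was not always enough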
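Measure – % activation relative to 1 µM S1P (100%), per plate · System – stable CHO line with human S1P3, Gα16, NFAT-BLA reporter · Timing – cells plated overnight, compound 4 h 37 °C, substrate 2 h RT · Technique – fluorescent BLA substrate, ex 405 nm, em 460/535 nm ratio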
TNAP act DEA = activates human TNAP at intermediate phosphate acceptor concentration | purified TNAP, CDP-star luminescence, 100 mM DEA, 30 min; hits give high values; scale: 0 levamisole-inhibited, 1 vehicle-only enzyme | activation factor at 20 µM | 64,000 tested, under 10 active;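 active means activation factor of at least 2 at 20 µM, relative to controls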
D1 mod = allosteric modulators of human D1 dopamine receptor | HEK293 D1, CRE-luciferase, dopamine EC30 potentiation; actives deviate in either direction | actives 5.9% (n = 58,000) | P21728 | B-score at 10 µM;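 active means luminescence count or its row- and column-corrected plate score outside the 99.7% band of the plate's sample wells, on either side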
M1 agonist = activates the M1 muscarinic receptor | CHO-M1 cells, Fluo-4 calcium fluorescence, agonist mode; hits give high values | B-score at 10 µM | actives 3% (n = 64,000) | AID 626;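 active means fluorescence rise, raw or as B-score row- and column-corrected plate score, outside the 99.7% band of its plate's samples, either direction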
M1 ag confirm = rat M1 muscarinic agonism, confirmation | fluorescence change (max-min) at 10 µM | actives 19% (n = 1,700) | shares compounds with M1 agonist | CHO-M1 cells, Fluo-4 calcium fluorescence, agonist mode; actives lie on both sides | AID 1488;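 active means fluorescence change differs from the solvent-only DMSO control mean at a set confidence level in both duplicate runs; inconclusive means differs from solvent-only control mean in just one of two runs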;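 further: an EC20 dose of acetylcholine follows compound addition during the same imaging run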
M4 agonist ctr = activates rat M4 receptor in counter-screen for M1 agonists. shares compounds with M1 agonist. CHO M4/Gqi5 cells, Fluo-4 calcium fluorescence, agonist mode; actives lie on both sides. fluorescence change (max-min) at 10 µM. actives 9% (n = 1,700). AID 1741;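 active means fluorescence change differing from the plate's solvent-only control wells at 99.7% confidence in both duplicates, whether higher or lower; inconclusive means differs from solvent controls in only one of two duplicates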
Target sequence (P08485 whole entry, looked up): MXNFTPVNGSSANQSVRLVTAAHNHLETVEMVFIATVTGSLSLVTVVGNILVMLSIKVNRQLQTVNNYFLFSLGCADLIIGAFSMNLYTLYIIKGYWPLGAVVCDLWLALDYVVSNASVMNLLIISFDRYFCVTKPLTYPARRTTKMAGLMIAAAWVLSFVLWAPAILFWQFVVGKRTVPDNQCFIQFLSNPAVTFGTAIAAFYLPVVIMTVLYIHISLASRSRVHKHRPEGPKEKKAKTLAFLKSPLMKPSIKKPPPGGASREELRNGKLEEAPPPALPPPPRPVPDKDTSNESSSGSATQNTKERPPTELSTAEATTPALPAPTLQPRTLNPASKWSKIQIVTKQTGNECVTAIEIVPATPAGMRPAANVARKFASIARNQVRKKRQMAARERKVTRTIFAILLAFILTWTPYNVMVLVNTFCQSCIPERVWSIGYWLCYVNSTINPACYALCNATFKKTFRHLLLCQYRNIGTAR
A number is an active result; i = inactive; ? = inconclusive; nt = no result given.

SMILES	M1 antagonist	S1P1 ag pot	S1P3 agonist	TNAP act DEA	D1 mod	M1 agonist	M1 ag confirm	M4 agonist ctr
CC1CN(c2nc3ccccc3nc2C(C#N)C(=O)NC2CCCCC2)CC(C)O1 (stereo not given)	i	i	i	i	i	41	-31	i
CC1CCCCN1C(=O)Nc1cccc(Cl)c1 (stereo not given)	-19.4	i	i	i	i	15.9	?	i
O=S(=O)(NCc1ccccc1)c1ccc2c(c1)OCCO2	i	i	i	i	i	7.43	i	i
COCCn1c(=NC(=O)c2ccc3c(c2)OCO3)c(C#N)cc2c(=O)n3cccc(C)c3nc21	i	i	i	i	i	i	nt	nt
CCOC(=O)CSc1nnc(CNC(=O)c2ccco2)n1C	i	i	i	i	i	i	nt	nt
COc1ccc(Nc2nc(C)cc(C)c2C#N)cc1OC	i	i	i	i	i	i	nt	nt
CCCCCn1c(=N)n(CC(O)COc2ccccc2OC)c2ccccc21 (stereo not given)	i	i	i	i	-5.83	3.08	i	i
Cc1ccc(-c2nn3c(-c4ccco4)nnc3c3ccccc23)cc1S(=O)(=O)NCC1CCCO1 (stereo not given)	i	i	i	i	i	5.3	i	i
O=C(c1ccc2snnc2c1)N1CCOCC1	i	i	i	i	i	i	nt	nt
O=C(NCC(=O)N(Cc1ccccc1)C(C(=O)NC1CCCC1)c1ccco1)c1ccco1 (stereo not given)	i	i	i	i	i	9.4	i	i
COc1ccc(C2C3=C(CC(C)(C)CC3=O)Nc3c2c(=O)[nH]c(=O)n3Cc2ccccc2)cc1OC (stereo not given)	i	i	i	i	i	9.85	i	i
Cc1nc2[nH]c(=O)c3c(n2n1)NC1=C(C(=O)CC(C)(C)C1)C3c1ccc(F)cc1 (stereo not given)	i	i	i	i	i	3.84	i	i
CCCCCNC(CC(=O)Nc1ccc(OC)cc1)C(=O)O (stereo not given)	i	i	i	i	i	i	nt	nt
O=C(Nc1nc(-c2ccccc2)cs1)C1CCCN(S(=O)(=O)c2ccccc2)C1 (stereo not given)	i	i	i	i	i	4.48	?	i
Cc1cccc(NC2=NC3(CCCCC3)N=C(N)N2)c1	i	i	i	nt	i	i	nt	nt
Cc1c(Cc2ccccc2)sc(N)c1C(N)=O	i	i	i	i	i	8.76	i	i
CC1CCN(Cc2nc3c(c(=O)n(C)c(=O)n3C)n2Cc2c(F)cccc2Cl)CC1	i	i	i	nt	i	i	nt	nt
CCN(CC)S(=O)(=O)c1ccc(C(=O)N2CCN=C2SC)cc1	i	i	i	i	i	16	?	i
COC(=O)c1ccccc1NC(=O)C1CCCN(S(=O)(=O)c2ccc(F)cc2)C1 (stereo not given)	i	i	i	i	i	5.51	i	i
COC(=O)c1ccccc1NC(=O)Cn1cc2c(n1)CCC(C)C2 (stereo not given)	i	i	i	i	i	i	nt	nt
COc1ccc(NC(=O)CSc2nc3c(c(=O)n2-c2ccc(C)cc2)SCC3)c(OC)c1	i	nt	nt	i	i	i	nt	nt
COC(=O)C1=C(NC(=O)c2cccc(C)c2)CCS1	nt	i	i	i	nt	nt	nt	nt
CSCC[C@H](NC(=O)C1CCN(S(=O)(=O)c2ccc(C)cc2)CC1)C(=O)NCc1ccco1	i	i	i	i	i	i	nt	nt
COc1ccc(CNCCNC(=O)c2ccco2)c(OC)c1OC	i	i	i	i	i	i	nt	nt
Cc1cc(SCC(=O)OCC(=O)N2CCN(C(=O)c3ccco3)CC2)c(C)cc1Br	i	nt	nt	i	i	4.1	i	i
SMILES	M1 antagonist	S1P1 ag pot	S1P3 agonist	TNAP act DEA	D1 mod	M1 agonist	M1 ag confirm	M4 agonist ctr
O=C(Nc1nc(-c2ccccc2)cs1)C1CCCCN1S(=O)(=O)c1ccccc1 (stereo not given)	i	i	i	i	i	i	nt	nt
CCOc1ccc(OCC)c(NC(=O)CN2CCN(c3cccc(C)c3C)CC2)c1	i	nt	nt	i	nt	i	nt	nt
CN(C)S(=O)(=O)c1ccc2c(c1)C(CC(=O)O)NC2=O (stereo not given)	i	i	i	i	i	i	nt	nt
O=C(CN1C(=O)c2ccccc2S1(=O)=O)N1CCOCC1	i	i	i	i	i	i	nt	nt
Cc1ccccc1CS(=O)(=O)CCC(=O)NCCCN1CCN(c2ccccc2F)CC1	i	i	i	i	i	i	nt	nt
CC(=O)Nc1ccc(NC(=O)CSC2=NCCS2)cc1	i	i	i	i	i	i	nt	nt
Cc1cc(Cl)ccc1OCC(=O)N1CCCCC1	i	i	i	i	i	2.21	?	i
COc1ccc(-n2c(NC(=O)c3ccco3)c(C#N)c3nc4ccccc4nc32)cc1	i	i	i	i	i	27	i	i
O=C(Cc1cccs1)N1CCN(c2nc(-c3ccc(Cl)cc3)cs2)CC1	i	i	i	i	i	3.46	-28.5	i
COc1cc(C(=S)N2CCCCC2)ccc1OCC(=O)N1CCCC1	i	i	i	i	i	i	nt	nt
COc1ccc(OCCn2c(NC(=O)c3ccco3)nc3ccccc32)cc1	i	nt	i	i	i	i	nt	nt
CCSCc1nnc(SCC(=O)Nc2cccc(SC)c2)n1C	i	nt	i	i	nt	i	nt	nt
CCOC(=O)C(Cc1c(F)cccc1F)(NC(C)=O)C(=O)OCC	i	i	i	i	i	i	nt	nt
CCOC(=O)c1sc2nc(N3CCOCC3)c3c(c2c1N)CCC3	i	i	i	i	i	2.02	?	i
CCN(CC)C(=O)CSc1nnc(-c2cccnc2)n1CCc1ccccc1	i	i	i	i	i	8.29	i	i
C#CC1(O)CC(C)N(C)C(C)C1 (stereo not given)	i	i	i	i	i	2.4	i	i
Cc1ccc(-c2nnc3c4ccccc4c(C)nn23)cc1S(=O)(=O)N1CCN(CCO)CC1	i	i	i	i	i	4.2	i	i
O=C(c1ccccc1CCc1ccccc1)N1CCN(c2ccccn2)CC1	i	i	i	i	i	i	nt	nt
O=C(CC1Oc2ccc(Cl)cc2NC1=O)NC1CCCCCC1 (stereo not given)	i	i	i	i	i	i	nt	nt
CCOC(=O)Cc1csc(NC(=O)CSc2nnc(-n3nc(C)cc3C)c3ccccc23)n1	i	i	i	i	i	4.71	i	i
COCCn1nnnc1C(c1ccc(O)c(OC)c1)N1CCc2ccccc2C1 (stereo not given)	i	i	i	i	i	4	i	i
